From PubChem BioAssay
The source made the active and inactive calls.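 Rule for the calls, unless noted: active = GFP response above 150% of the DMSO level; inconclusive = fewer than 70 events counted for a yeast strain; inactive = the rest.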

Columns and labels:
[1] = hit retest on RPL19A-GFP reporter strain – cell-based, S. cerevisiae, flow cytometry, cherry picks, mother/daughter gates, confirmation (AID 2270;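 active = GFP response below 50% of the DMSO control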); settings: 3 h, at 10 µM, stronger effect = lower value, 100 = same GFP as DMSO wells
[2] = yeast TOR pathway reporter LAP4-GFP change – cell-based, cherry picks, flow cytometry, mother/daughter gates, confirmation (AID 2271;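 active = GFP response above 150% of the DMSO control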;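 note: ratio of sample to DMSO plate mean so 100% equals DMSO level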); settings: S. cerevisiae LAP4-GFP strain, 3 h, at 10 µM, stronger effect = higher value, 100 means same as DMSO control
Procedure, shortened: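 Measured by: GFP by flow cytometry. Test system: GFP-fusion yeast strain. Input: yeast cells seeded at OD600 of 0.2. Timing: 30 °C, 3 h compound incubation, rotating. Buffer or medium: synthetic complete medium for yeast. Benchmarks: DMSO-only negative wells, rapamycin 400 ng/mL positive wells. Compound: 10 µM single dose.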

[3] = TOR pathway reporter MEP2-GFP, retest of hits – S. cerevisiae, flow cytometry GFP, cherry picks, confirmation (AID 2272;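 active = GFP response above 150% of the DMSO control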;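 note: ratio of well signal to plate DMSO mean so 100% equals DMSO level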); settings: S. cerevisiae MEP2-GFP strain, 3 h, at 10 µM, stronger effect = higher value
[4] = yeast AGP1-GFP fluorescence change, single-dose – cell-based, flow cytometry, S. cerevisiae, cherry picks, confirmation (AID 2273);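 note: median GFP channel fluorescence over the whole cell population gate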; settings: S. cerevisiae AGP1-GFP strain, 3 h, at 10 µM
[5] = TOR pathway CIT2 reporter hit retest – S. cerevisiae, GFP fusion, cherry picks, mother/daughter gates, confirmation (AID 2274); settings: S. cerevisiae CIT2-GFP strain, flow cytometry, 3 h, at 10 µM, stronger effect = higher value
[6] = measured here: daughter cell gate
[7] = measured here: mother cell gate
[8] = measured here: daughter cell gate response
[9] = measured here: mother cell gate response

Compound | GFP response vs DMSO [1] | GFP response vs DMSO [1, 6] [%] | GFP response vs DMSO [1, 7] [%] | GFP response relative to DMSO [2] | GFP response relative to DMSO [2, 8] [%] | GFP response relative to DMSO [2, 9] [%] | GFP response vs DMSO [3] | GFP response, % of DMSO [4] | GFP response, % of DMSO [5] | GFP response, % of DMSO [5, 6] [%] | GFP response, % of DMSO [5, 7] [%]
O=C1c2ccsc2SCCN1Cc1c(Cl)cccc1Cl | 102% (inactive) | 99.2 | 102 | 98.7% (inactive) | 97.2 | 102 | 93.5% (inactive) | 93.9% (inactive) | 103% (inactive) | 101 | 104
O=S1(=O)Nc2c(ccc3cccnc23)-c2ccccc21 | 89.9% (inactive) | 91.7 | 103 | 124% (inactive) | 104 | 163 | 112% (inactive) | 103% (inactive) | 111% (inactive) | 108 | 113
CC(C)n1c(=S)[nH]c2c1c(=O)[nH]c(=O)n2C | 98.8% (inactive) | 97.3 | 99.8 | 99.8% (inactive) | 102 | 101 | 100% (inactive) | 104% (inactive) | 100% (inactive) | 99.7 | 102
O=C(/C=C/c1c(F)cccc1Cl)c1ccc(O)cc1 | 94.3% (inactive) | 94 | 94.6 | 144% (inactive) | 137 | 152 | 105% (inactive) | 105% (inactive) | 94.7% (inactive) | 93.7 | 93.7
CCN(CC(O)Cn1c2ccccc2c2ccccc21)S(=O)(=O)c1ccc(F)cc1 (centres undefined) | 96% (inactive) | 96.5 | 96.7 | 108% (inactive) | 107 | 108 | 97.5% (inactive) | 95.8% (inactive) | 96.4% (inactive) | 96.4 | 94.5
COc1cccc(C(=O)C(C#N)=C(SC)SC)c1 | 108% (inactive) | 102 | 106 | 123% (inactive) | 108 | 126 | 97.8% (inactive) | 95.7% (inactive) | 80.8% (inactive) | 80.1 | 79.4
CCC(C)(C)NC(=O)C(c1cccs1)N(CC1CCCO1)C(=O)Cn1nnc2ccccc21 (centres undefined) | 95.3% (inactive) | 95.9 | 94.4 | 98.9% (inactive) | 96 | 99.5 | 101% (inactive) | 102% (inactive) | 101% (inactive) | 105 | 102
Cc1ccc(CC2CC(=O)N(Cc3ccco3)C2=O)cc1 (centres undefined) | 102% (inactive) | 101 | 101 | 93.8% (inactive) | 97.2 | 94.2 | 95.7% (inactive) | 99.2% (inactive) | 107% (inactive) | 105 | 109
Cc1cc(N2CCOCC2)n2nc(C)c(-c3ccccc3)c2n1 | 103% (inactive) | 100 | 102 | 98.2% (inactive) | 95.9 | 97.3 | 101% (inactive) | 101% (inactive) | 98.8% (inactive) | 97.4 | 98.1
CC(=O)c1cc(NC(=O)c2ccc(C)cc2)c(=O)oc1C | 96.6% (inactive) | 97.5 | 96 | 105% (inactive) | 104 | 104 | 104% (inactive) | 94.3% (inactive) | 99.3% (inactive) | 100 | 96.8
COc1ccc(-c2nc3cc(C)ccn3c2NCC2CCCO2)cc1OC (centres undefined) | 94.8% (inactive) | 96.4 | 93.4 | 97% (inactive) | 94.2 | 96.2 | 99% (inactive) | 104% (inactive) | 100% (inactive) | 101 | 99.3
CC(=O)NN1C(=O)/C(=C/c2ccc(Br)o2)SC1=S | 103% (inactive) | 101 | 102 | 128% (inactive) | 122 | 126 | 139% (inactive) | 111% (inactive) | 153% (active) | 150 | 150
O=C(NN1C(=O)/C(=C\c2ccc(O)c([N+](=O)[O-])c2)SC1=S)c1ccccc1Cl | 97.4% (inactive) | 95.9 | 95.8 | 126% (inactive) | 106 | 129 | 123% (inactive) | 69.8% (inactive) | 107% (inactive) | 99.1 | 106
COc1cc(NC(=O)c2cccc([N+](=O)[O-])c2)ccc1NC(=O)c1cc2ccccc2o1 | 98% (inactive) | 99.9 | 97.8 | 94.9% (inactive) | 98.2 | 95.1 | 101% (inactive) | 100% (inactive) | 107% (inactive) | 105 | 108
COc1ccc(N2CCN(C(=O)c3ccc(Br)cc3)CC2)c([N+](=O)[O-])c1 | 114% (inactive) | 80.2 | 102 | 208% (active) | 131 | 192 | 132% (inactive) | 153% (active) | 105% (inactive) | 82.5 | 90.8
COc1ccc(OC(=O)c2cccc(S(=O)(=O)N3CCCC3)c2)cc1 | 96.6% (inactive) | 95.4 | 96.1 | 90.2% (inactive) | 91.2 | 89.7 | 105% (inactive) | 96.4% (inactive) | 103% (inactive) | 103 | 101
O=C(COC(=O)c1n[nH]c2ccccc12)c1cccc(Br)c1 | 96.5% (inactive) | 95.6 | 94.8 | 101% (inactive) | 101 | 99.5 | 101% (inactive) | 102% (inactive) | 100% (inactive) | 95.8 | 100

Compound | GFP response vs DMSO [1] | GFP response vs DMSO [1, 6] [%] | GFP response vs DMSO [1, 7] [%] | GFP response relative to DMSO [2] | GFP response relative to DMSO [2, 8] [%] | GFP response relative to DMSO [2, 9] [%] | GFP response vs DMSO [3] | GFP response, % of DMSO [4] | GFP response, % of DMSO [5] | GFP response, % of DMSO [5, 6] [%] | GFP response, % of DMSO [5, 7] [%]
CCCc1[nH]nc2c1C(c1ccc(O)c(OC)c1)C(C#N)=C(N)O2 (centres undefined) | 103% (inactive) | 101 | 103 | 92.6% (inactive) | 94.1 | 93.1 | 107% (inactive) | 97.6% (inactive) | 103% (inactive) | 101 | 103
Cc1ccc(-c2nc3ccccn3c2NC(=O)c2ccco2)cc1 | 94.9% (inactive) | 96.4 | 95 | 98.9% (inactive) | 97.5 | 98.4 | 101% (inactive) | 98.4% (inactive) | 104% (inactive) | 103 | 104
Cc1c(O)nc(SC2CC(=O)N(c3ccccc3)C2=O)[nH]c1=O (centres undefined) | 96.4% (inactive) | 96.5 | 96.7 | 109% (inactive) | 101 | 107 | 99.5% (inactive) | 97.1% (inactive) | 96.4% (inactive) | 98.3 | 96.8
CCNC(=O)/C(C#N)=C/c1c(N2CCN(Cc3ccc4c(c3)OCO4)CC2)nc2c(C)cccn2c1=O | 101% (inactive) | 99.2 | 103 | 99.8% (inactive) | 97.2 | 101 | 102% (inactive) | 100% (inactive) | 104% (inactive) | 101 | 104
CS(=O)(=O)N1N=C(c2ccc3nccnc3c2)CC1c1ccccc1 (centres undefined) | 99.8% (inactive) | 102 | 98.2 | 100% (inactive) | 102 | 99.5 | 101% (inactive) | 98.4% (inactive) | 103% (inactive) | 103 | 102
COc1ccc(C2CC(c3cccs3)=NN2S(=O)(=O)c2ccc(C)cc2)cc1 (centres undefined) | 98.7% (inactive) | 99.1 | 98.6 | 106% (inactive) | 105 | 107 | 104% (inactive) | 106% (inactive) | 106% (inactive) | 106 | 106
O=C(CSc1cccc[n+]1[O-])c1cc2ccccc2o1 | 104% (inactive) | 107 | 103 | 138% (inactive) | 126 | 137 | 109% (inactive) | 97.2% (inactive) | 107% (inactive) | 111 | 104
Cc1ccc(S(=O)(=O)/N=C(\Sc2ccccc2)c2ccccc2)cc1 | 99.5% (inactive) | 98.3 | 98.6 | 151% (active) | 134 | 148 | 106% (inactive) | 97.3% (inactive) | 92.1% (inactive) | 92.7 | 87.5
O=C1CC(Sc2nnc(-c3ccccc3O)o2)C(=O)N1c1ccccc1 (centres undefined) | 95.1% (inactive) | 98.3 | 93.1 | 104% (inactive) | 101 | 105 | 101% (inactive) | 104% (inactive) | 106% (inactive) | 103 | 106
CN(C(=O)c1cccnc1)c1nc(-c2ccccc2)cs1 | 97.6% (inactive) | 97.3 | 95 | 102% (inactive) | 99 | 102 | 106% (inactive) | 96.1% (inactive) | 98.6% (inactive) | 99.3 | 96
Cc1cccc(N=c2c([N+](=O)[O-])nn(-c3ccc(Cl)cc3)n2O)c1 | 97% (inactive) | 95.1 | 97.7 | 111% (inactive) | 104 | 114 | 102% (inactive) | 90.4% (inactive) | 107% (inactive) | 103 | 108
N#C/C(=C\c1c(N2CCC(C(N)=O)CC2)nc2ccccn2c1=O)C(=O)NCc1ccco1 | 97.8% (inactive) | 98.8 | 97.6 | 101% (inactive) | 99.3 | 99.5 | 102% (inactive) | 99.3% (inactive) | 104% (inactive) | 102 | 101
O=[N+]([O-])/C=C/c1cn(Cc2ccc(F)cc2)c2ccccc12 | 103% (inactive) | 104 | 102 | 113% (inactive) | 110 | 115 | 105% (inactive) | 94.5% (inactive) | 104% (inactive) | 105 | 101
COCCCN(C(=O)c1ccco1)c1nc(-c2cc(OC)ccc2OC)cs1 | 95.8% (inactive) | 96.4 | 94 | 98.9% (inactive) | 96 | 100 | 112% (inactive) | 98.4% (inactive) | 100% (inactive) | 103 | 99.3
COc1cc(-c2noc(-c3cccc(Cl)c3)n2)cc(OC)c1OC | 96.2% (inactive) | 97 | 95.8 | 90.6% (inactive) | 88.2 | 91.3 | 103% (inactive) | 99.5% (inactive) | 101% (inactive) | 101 | 103
NC(=O)c1ccccc1OCC(=O)c1ccc(Cl)cc1 | 100% (inactive) | 101 | 99 | 96.5% (inactive) | 96 | 97.4 | 99.3% (inactive) | 102% (inactive) | 100% (inactive) | 97.6 | 100
COc1ccc(NC(=O)C2C3C=CC(C3)C2C(=O)NCc2ccco2)c(OC)c1 (centres undefined) | 97.6% (inactive) | 94.4 | 93.3 | 100% (inactive) | 96 | 94.4 | 101% (inactive) | 103% (inactive) | 98.6% (inactive) | 95.8 | 96
